Measured values: ChEMBL document CHEMBL3102810, “Alkylamino derivatives of pyrazinamide: synthesis and antimycobacterial evaluation” (Bioorg Med Chem Lett, 2014)
Converted amounts (≈) assume the structure as drawn. The source made the active and inactive calls. No cut-off for these calls is given here.

How the values were obtained:
[1] = tested on: Mycobacterium avium; assay: Antimycobacterial activity against pyrazinamide-resistant Mycobacterium avium CNCTC My 152/73 after 5 days by microplate alamar blue assay; format: functional; settings: CNCTC My 152/73, 120 h
Method in brief: (§1)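 Microplate alamar blue assay run at pH 5.6, using conditions optimized for pyrazinamide. Strains came from the Czech National Collection of Type Cultures. MIC was read in µg/mL and converted to µM using molecular weight.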

[2] = tested on: Trichophyton mentagrophytes; assay: Antifungal activity against Trichophyton mentagrophytes after 72 to 120 hrs by microdilution broth method; format: functional, organism-based
[3] = tested on: Aspergillus fumigatus; assay: Antifungal activity against Aspergillus fumigatus 231 after 72 to 120 hrs by microdilution broth method; format: functional, organism-based
[4] = tested on: Trichophyton mentagrophytes; assay: Antifungal activity against Trichophyton mentagrophytes 445 after 72 to 120 hrs by microdilution broth method; format: functional, organism-based
[5] = tested on: Pseudomonas aeruginosa; assay: Antibacterial activity against Pseudomonas aeruginosa CCM 1961 after 24 to 48 hrs by microdilution broth method; format: functional, organism-based
Method in brief: (§2)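 Antibacterial screen with compound concentrations up to a highest level of 500 µM. Results expressed as MIC in µM.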

[6] = Selectivity index, ratio of IC50 for human HepG2 cells to MIC for Mycobacterium tuberculosis H37Rv CNCTC My 331/88; format: toxicity, cell-based; settings: read-out: Selectivity Index
Method in brief: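 HepG2 human liver cell viability was measured by a colorimetric tetrazolium-reduction assay, and IC50 was derived from the toxicity curves. MIC against M. tuberculosis H37Rv came from the alamar blue microplate assay at pH 5.6. SI = IC50/MIC, both in molar units.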

[7] = tested on: Candida albicans; assay: Antifungal activity against Candida albicans ATCC 44859 after 72 to 120 hrs by microdilution broth method; format: functional, organism-based
[8] = tested on: Mycobacterium tuberculosis; assay: Antimycobacterial activity against Mycobacterium tuberculosis H37Rv CNCTC My 331/88 after 5 days by microplate alamar blue assay; format: functional; settings: H37Rv CNCTC My 331/88, 120 h; method in brief: as §1
[9] = tested on: Klebsiella pneumoniae; assay: Antibacterial activity against Klebsiella pneumoniae D 11750/08 after 24 to 48 hrs by microdilution broth method; format: functional, organism-based; method in brief: as §2
[10] = tested on: Trichosporon asahii; assay: Antifungal activity against Trichosporon asahii 1188 after 72 to 120 hrs by microdilution broth method; format: functional, organism-based
[11] = tested on: HepG2; assay: Cytotoxicity against human HepG2 cells after 24 hrs; format: cell-based; settings: HepG2, 24 h
Method in brief: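 HepG2 human liver cells; loss of viability measured by a colorimetric tetrazolium-reduction assay. IC50 derived from the toxicity curves. Where limited solubility in the culture medium capped the tested concentration, only an estimate of the toxic concentration was given.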

[12] = tested on: Enterococcus sp.; assay: Antibacterial activity against Enterococcus sp. J 14365/08 after 24 to 48 hrs by microdilution broth method; format: functional, organism-based; method in brief: as §2
[13] = tested on: Escherichia coli; assay: Antibacterial activity against Escherichia coli CCM 4517 after 24 to 48 hrs by microdilution broth method; format: functional, organism-based; method in brief: as §2
[14] = tested on: Staphylococcus epidermidis; assay: Antibacterial activity against Staphylococcus epidermidis H 6966/08 up to 500 uM after 24 to 48 hrs by microdilution broth method; format: functional, organism-based; method in brief: as §2
[15] = tested on: Pichia kudriavzevii; assay: Antifungal activity against Candida krusei E28 after 72 to 120 hrs by microdilution broth method; format: functional, organism-based
[16] = tested on: Staphylococcus epidermidis; assay: Antibacterial activity against methicillin-resistant Staphylococcus epidermidis H 5996/08 after 24 to 48 hrs by microdilution broth method; format: functional, organism-based
[17] = tested on: Mycobacterium avium; assay: Antimycobacterial activity against pyrazinamide-resistant Mycobacterium avium CNCTC My 80/72 after 5 days by microplate alamar blue assay; format: functional; settings: CNCTC My 80/72, 120 h; method in brief: as §1
[18] = tested on: Klebsiella pneumoniae; assay: Antibacterial activity against ESBL positive Klebsiella pneumoniae J 14368/08 after 24 to 48 hrs by microdilution broth method; format: functional, organism-based; method in brief: as §2
[19] = tested on: Nakaseomyces glabratus; assay: Antifungal activity against Candida glabrata 20/I after 72 to 120 hrs by microdilution broth method; format: functional, organism-based
[20] = tested on: Staphylococcus epidermidis; assay: Antibacterial activity against Staphylococcus epidermidis H 6966/08 after 48 hrs by microdilution broth method; format: functional; method in brief: as §2
[21] = Lipophilicity, log K of the compound by HPLC analysis; format: physicochemical
[22] = tested on: Candida tropicalis; assay: Antifungal activity against Candida tropicalis 156 after 72 to 120 hrs by microdilution broth method; format: functional, organism-based
[23] = tested on: Lichtheimia corymbifera; assay: Antifungal activity against Absidia corymbifera 272 after 72 to 120 hrs by microdilution broth method; format: functional, organism-based
[24] = tested on: Staphylococcus aureus; assay: Antibacterial activity against Staphylococcus aureus CCM 4516/08 after 24 to 48 hrs by microdilution broth method; format: functional, organism-based; method in brief: as §2
[25] = tested on: Mycobacterium kansasii; assay: Antimycobacterial activity against pyrazinamide-resistant Mycobacterium kansasii CNCTC My 235/80 after 5 days by microplate alamar blue assay; format: functional; settings: CNCTC My 235/80, 120 h; method in brief: as §1

Structure (SMILES): NC(=O)c1cncc(Cl)n1
- MIC [1]: > 100 µg/mL
- Activity [2]: inactive
- Activity [3]: inactive
- Activity [4]: inactive
- Activity [5]: inactive
- selectivity ratio [6]: 5.5
- Activity [7]: inactive
- MIC [8]: 635 µM
- Activity [9]: inactive
- Activity [10]: inactive
- IC50 [11]: 3.5 mM
- Activity [12]: inactive
- Activity [13]: inactive
- Activity [14]: inactive
- Activity [15]: inactive
- Activity [16]: inactive
- MIC [17]: > 100 µg/mL
- Activity [18]: inactive
- Activity [19]: inactive
- Activity [20]: inactive
- log K [21]: -0.4165
- Activity [22]: inactive
- Activity [23]: inactive
- Activity [24]: inactive
- MIC [25]: > 100 µg/mL

Structure (SMILES): CCCCCCCCNc1cnc(C(N)=O)cn1
- MIC [1]: > 100 µg/mL
- Activity [2]: inactive
- Activity [3]: inactive
- Activity [4]: inactive
- Activity [5]: inactive
- selectivity ratio [6]: > 10
- Activity [7]: inactive
- MIC [8]: 25 µM
- Activity [9]: inactive
- Activity [10]: inactive
- IC50 [11]: > 0.25 mM
- Activity [12]: inactive
- Activity [13]: inactive
- Activity [14]: inactive
- Activity [15]: inactive
- Activity [16]: inactive
- MIC [17]: > 100 µg/mL
- Activity [18]: inactive
- Activity [19]: inactive
- Activity [20]: inactive
- log K [21]: 0.693
- Activity [22]: inactive
- Activity [23]: inactive
- Activity [24]: inactive
- MIC [25]: 25 µM

Structure (SMILES): NC(=O)c1cnccn1 [PYRAZINAMIDE]
- MIC [1]: > 100 µg/mL
- selectivity ratio [6]: > 98.1
- MIC [8]: 102 µM
- IC50 [11]: > 10 mM
- MIC [17]: > 100 µg/mL
- log K [21]: -0.6872
- MIC [25]: > 100 µg/mL

Structure (SMILES): CCNc1cncc(C(N)=O)n1
- MIC [1]: > 100 µg/mL
- Activity [2]: inactive
- Activity [3]: inactive
- Activity [4]: inactive
- Activity [5]: inactive
- Activity [7]: inactive
- MIC [8]: > 100 µg/mL
- Activity [9]: inactive
- Activity [10]: inactive
- Activity [12]: inactive
- Activity [13]: inactive
- Activity [14]: inactive
- Activity [15]: inactive
- Activity [16]: inactive
- MIC [17]: > 100 µg/mL
- Activity [18]: inactive
- Activity [19]: inactive
- Activity [20]: inactive
- log K [21]: -0.6318
- Activity [22]: inactive
- Activity [23]: inactive
- Activity [24]: inactive
- MIC [25]: > 100 µg/mL

Structure (SMILES): NC(=O)c1cnc(NCCc2ccccc2)cn1
- MIC [1]: > 100 µg/mL
- Activity [2]: inactive
- Activity [3]: inactive
- Activity [4]: inactive
- Activity [5]: inactive
- Activity [7]: inactive
- MIC [8]: 206 µM
- Activity [9]: inactive
- Activity [10]: inactive
- Activity [12]: inactive
- Activity [13]: inactive
- Activity [14]: inactive
- Activity [15]: inactive
- Activity [16]: inactive
- MIC [17]: > 100 µg/mL
- Activity [18]: inactive
- Activity [19]: inactive
- Activity [20]: inactive
- log K [21]: -0.0382
- Activity [22]: inactive
- Activity [23]: inactive
- Activity [24]: inactive
- MIC [25]: 100 µg/mL

Structure (SMILES): NC(=O)c1cnc(NCCCc2ccccc2)cn1
- MIC [1]: > 100 µg/mL
- Activity [2]: inactive
- Activity [3]: inactive
- Activity [4]: inactive
- Activity [5]: inactive
- Activity [7]: inactive
- MIC [8]: 98 µM
- Activity [9]: inactive
- Activity [10]: inactive
- Activity [12]: inactive
- Activity [13]: inactive
- Activity [14]: inactive
- Activity [15]: inactive
- Activity [16]: inactive
- MIC [17]: > 100 µg/mL
- Activity [18]: inactive
- Activity [19]: inactive
- Activity [20]: inactive
- log K [21]: 0.1408
- Activity [22]: inactive
- Activity [23]: inactive
- Activity [24]: inactive
- MIC [25]: 100 µg/mL

Structure (SMILES): CCNc1cnc(C(N)=O)cn1
- MIC [1]: > 100 µg/mL
- Activity [2]: inactive
- Activity [3]: inactive
- Activity [4]: inactive
- Activity [5]: inactive
- Activity [7]: inactive
- MIC [8]: > 100 µg/mL
- Activity [9]: inactive
- Activity [10]: inactive
- Activity [12]: inactive
- Activity [13]: inactive
- Activity [14]: inactive
- Activity [15]: inactive
- Activity [16]: inactive
- MIC [17]: > 100 µg/mL
- Activity [18]: inactive
- Activity [19]: inactive
- Activity [20]: inactive
- log K [21]: -0.552
- Activity [22]: inactive
- Activity [23]: inactive
- Activity [24]: inactive
- MIC [25]: > 100 µg/mL

Structure (SMILES): CCCCNc1cnc(C(N)=O)cn1
- MIC [1]: > 100 µg/mL
- Activity [2]: inactive
- Activity [3]: inactive
- Activity [4]: inactive
- Activity [5]: inactive
- Activity [7]: inactive
- MIC [8]: > 100 µg/mL
- Activity [9]: inactive
- Activity [10]: inactive
- Activity [12]: inactive
- Activity [13]: inactive
- Activity [14]: inactive
- Activity [15]: inactive
- Activity [16]: inactive
- MIC [17]: > 100 µg/mL
- Activity [18]: inactive
- Activity [19]: inactive
- Activity [20]: inactive
- log K [21]: -0.191
- Activity [22]: inactive
- Activity [23]: inactive
- Activity [24]: inactive
- MIC [25]: > 100 µg/mL

Structure (SMILES): CNc1cnc(C(N)=O)cn1
- MIC [1]: > 100 µg/mL
- Activity [2]: inactive
- Activity [3]: inactive
- Activity [4]: inactive
- Activity [5]: inactive
- Activity [7]: inactive
- MIC [8]: > 100 µg/mL
- Activity [9]: inactive
- Activity [10]: inactive
- Activity [12]: inactive
- Activity [13]: inactive
- Activity [14]: inactive
- Activity [15]: inactive
- Activity [16]: inactive
- MIC [17]: > 100 µg/mL
- Activity [18]: inactive
- Activity [19]: inactive
- Activity [20]: inactive
- log K [21]: -0.6878
- Activity [22]: inactive
- Activity [23]: inactive
- Activity [24]: inactive
- MIC [25]: > 100 µg/mL

Structure (SMILES): CCCCCCCNc1cncc(C(N)=O)n1
- MIC [1]: 100 µg/mL (≈ 423 µM)
- Activity [2]: inactive
- Activity [3]: inactive
- Activity [4]: inactive
- Activity [5]: inactive
- Activity [7]: inactive
- MIC [8]: 106 µM
- Activity [9]: inactive
- Activity [10]: inactive
- Activity [12]: inactive
- Activity [13]: inactive
- Activity [14]: inactive
- Activity [15]: inactive
- Activity [16]: inactive
- MIC [17]: 100 µg/mL (≈ 423 µM)
- Activity [18]: inactive
- Activity [19]: inactive
- Activity [20]: inactive
- log K [21]: 0.4273
- Activity [22]: inactive
- Activity [23]: inactive
- Activity [24]: inactive
- MIC [25]: 212 µM
